Laboratory results reported in ChEMBL document CHEMBL2029225, “Synthesis of marine-derived 3-alkylpyridinium alkaloids with potent antiprotozoal activity” (ACS Med Chem Lett, 2011).
The source made the active and inactive calls. The rule behind the calls is not given here.

Tests used:
HEK-293T = experiment: Cytotoxicity against human HEK293T cells after 72 hrs by alamar blue assay; format: cell-based
Plasmodium falciparum = experiment: Antiplasmodial activity against Plasmodium falciparum 3D7 assessed as inhibition of [3H]hypoxanthine incorporation after 18 hrs by liquid scintillation counting; format: functional, organism-based
Leishmania mexicana = experiment: Antileishmanial activity against amastigotes of Leishmania mexicana MNYC/BZ/62/M379 after 72 hrs by alamar blue assay; format: functional, organism-based; details: MNYC/BZ/62/M379, 72 h
Leishmania major = experiment: Antileishmanial activity against promastigotes of Leishmania major Friedlin after 72 hrs by alamar blue assay; format: functional, organism-based
[1] = system: Trypanosoma brucei brucei; experiment: Antitrypanosomal activity against bloodstream form of Trypanosoma brucei brucei 427 (BS221) assessed as increased propidium iodide uptake at 50 to 100 uM after 30 mins by real-time cell lysis assay; format: functional, organism-based
Method in brief: (§1)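 Real-time lysis assay with bloodstream-form T. brucei: propidium iodide in the medium fluoresces only on binding DNA/RNA in membrane-compromised cells. Fluorescence was followed for up to 8 h across a range of concentrations. The read-out was the time to reach 80% lysis versus concentration.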

[2] = system: Trypanosoma brucei brucei; experiment: Antitrypanosomal activity against bloodstream form of Trypanosoma brucei brucei 427 (BS221) after 72 hrs by alamar blue assay; format: functional, organism-based
[3] = system: Trypanosoma brucei brucei; experiment: Antitrypanosomal activity against TbAt1-deficient bloodstraem form of Trypanosoma brucei brucei 427 (BS221) after 72 hrs by alamar blue assay; format: functional, organism-based
[4] = system: Trypanosoma brucei brucei; experiment: Antitrypanosomal activity against TbAt1-deficient bloodstraem form Trypanosoma brucei brucei B48 after 72 hrs by alamar blue assay; format: functional, organism-based; details: B48, 72 h
[5] = system: Trypanosoma brucei brucei; experiment: Antitrypanosomal activity against bloodstream form of Trypanosoma brucei brucei 427 (BS221) assessed as increased propidium iodide uptake at >/=100 times EC50 after 8 hrs by real-time cell lysis assay; format: functional, organism-based; method in brief: as §1
[6] = system: Trypanosoma brucei brucei; experiment: Antitrypanosomal activity against digitonin permeabilized bloodstream form of Trypanosoma brucei brucei s427 assessed as increase in propidium iodide uptake at 0.3 to 1 uM up to 48 hrs by flow cytometry; format: functional, organism-based
Method in brief: (§2)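 Bloodstream-form T. brucei cultures were exposed to compound for up to 48 h, with duplicate samples taken at 24 and 48 h. Lysis sample: PI added directly for 10 min. DNA-content sample: fixed in 70% methanol or permeabilized with digitonin, RNase-treated, then PI-stained. 10000 cells were counted per panel by flow cytometry, and the experiment was run three times.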

[7] = system: Trypanosoma brucei brucei; experiment: Antitrypanosomal activity against bloodstream form of Trypanosoma brucei brucei s427 assessed as DNA fragmentation at 0.3 to 1 uM up to 48 hrs by flow cytometry; format: functional, organism-based; method in brief: as §2
[8] = system: Trypanosoma brucei brucei; experiment: Antitrypanosomal activity against Trypanosoma brucei brucei 427 at 10 uM after 24 hrs by hemocytometry; format: functional, organism-based
Method in brief: (§3)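 Reversibility test: bloodstream-form T. brucei cultures seeded at 2 × 10⁴ cells, compound added at t = 0 h. Compound was washed out after 24 h or 48 h, or left in. Growth was monitored over 72 h against drug-free controls.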

[9] = Selectivity ratio of EC50 for human HEK293 cells to EC50 for TbAt1-deficient bloodstraem form of Trypanosoma brucei brucei 427 (BS221); format: ADME, cell-based; details: read-out: Ratio EC50
[10] = system: Trypanosoma brucei brucei; experiment: Antitrypanosomal activity against digitonin permeabilized bloodstream form of Trypanosoma brucei brucei s427 assessed as decrease in 2C/4C DNA content by DAPI staining-based fluorescent microscopy; format: functional, organism-based
[11] = Selectivity ratio of EC50 for human HEK293 cells to EC50 for bloodstream form of Trypanosoma brucei brucei 427 (BS221); format: ADME, cell-based; details: read-out: Ratio EC50
[12] = Selectivity ratio of EC50 for human HEK293 cells to EC50 for Leishmania major Friedlin; format: ADME, cell-based; details: read-out: Ratio EC50
[13] = Selectivity ratio of EC50 for human HEK293 cells to EC50 for Leishmania mexicana MNYC/BZ/62/M379; format: ADME, cell-based; details: read-out: Ratio EC50
[14] = system: Trypanosoma brucei brucei; experiment: Antitrypanosomal activity against digitonin permeabilized bloodstream form of Trypanosoma brucei brucei s427 assessed as DNA fragmentation at 0.3 to 1 uM up to 48 hrs by flow cytometry; format: functional, organism-based; method in brief: as §2
[15] = system: Trypanosoma brucei brucei; experiment: Antitrypanosomal activity against bloodstream form of Trypanosoma brucei brucei s427 assessed as increase in propidium iodide uptake at 0.3 to 1 uM up to 48 hrs by flow cytometry; format: functional, organism-based; method in brief: as §2
[16] = Selectivity ratio of EC50 for human HEK293 cells to EC50 for Plasmodium falciparum 3D7; format: ADME, cell-based; details: read-out: Ratio EC50
[17] = system: Trypanosoma brucei brucei; experiment: Antitrypanosomal activity against bloodstream form of Trypanosoma brucei brucei 427 (BS221) assessed as increased propidium iodide uptake at 10 to 50 times EC50 after by real-time cell lysis assay; format: functional, organism-based; method in brief: as §1
[18] = system: Trypanosoma brucei brucei; experiment: Antitrypanosomal activity against bloodstream form of Trypanosoma brucei brucei 427 (BS221) assessed as increased propidium iodide uptake at 780 nM after 3 hrs by real-time cell lysis assay; format: functional, organism-based; method in brief: as §1
[19] = system: Trypanosoma brucei brucei; experiment: Antitrypanosomal activity against Trypanosoma brucei brucei 427 at 1 uM after 48 hrs by hemocytometry; format: functional, organism-based; method in brief: as §3
[20] = system: Trypanosoma brucei brucei; experiment: Antitrypanosomal activity against Trypanosoma brucei brucei 427 at 0.1 uM after 72 hrs by hemocytometry; format: functional, organism-based; method in brief: as §3
[21] = system: Trypanosoma brucei brucei; experiment: Antitrypanosomal activity against digitonin permeabilized bloodstream form of Trypanosoma brucei brucei s427 assessed as DNA fragmentation at 1 uM at 24 hrs by flow cytometry; format: functional, organism-based; method in brief: as §2
[22] = system: Trypanosoma brucei brucei; experiment: Antitrypanosomal activity against Trypanosoma brucei brucei 427 at 1 uM after 24 hrs by hemocytometry; format: functional, organism-based; method in brief: as §3
[23] = system: Trypanosoma brucei brucei; experiment: Antitrypanosomal activity against digitonin permeabilized bloodstream form of Trypanosoma brucei brucei s427 assessed as increase in propidium iodide uptake at 1 uM at 24 hrs by flow cytometry; format: functional, organism-based; method in brief: as §2
[24] = system: Trypanosoma brucei brucei; experiment: Antitrypanosomal activity against bloodstream form of Trypanosoma brucei brucei s427 assessed as DNA fragmentation at 0.3 uM after 48 hrs by flow cytometry; format: functional, organism-based; method in brief: as §2
[25] = system: Trypanosoma brucei brucei; experiment: Antitrypanosomal activity against bloodstream form of Trypanosoma brucei brucei s427 assessed as increase in propidium iodide uptake at 0.3 uM after 48 hrs by flow cytometry; format: functional, organism-based; method in brief: as §2
[26] = system: Trypanosoma brucei brucei; experiment: Antitrypanosomal activity against bloodstream form of Trypanosoma brucei brucei s427 assessed as cell cylce arrest at 0.3 uM after 24 hrs by flow cytometry; format: functional, organism-based; method in brief: as §2

SMILES | EC50 (HEK-293T) | EC50 (Plasmodium falciparum) | EC50 (Leishmania mexicana) | EC50 (Leishmania major) | Activity [1] | EC50 [2] | EC50 [3] | EC50 [4] | Activity [5] | further results
C[n+]1cccc(CCCCCCCCCCCCCO)c1 | 183 µM | 1.5 µM | 4.8 µM | 2.7 µM | Active | 2.3 µM | 2.3 µM | 2.7 µM |  | 
CCN(CC)CCCC(C)Nc1ccnc2cc(Cl)ccc12 (stereo not given) [CHLOROQUINE] |  | 0.00067 µM |  |  |  |  |  |  |  | 
OCCCCCCCCCCCCCc1cccnc1 | 204 µM | 7.5 µM | > 50 µM | > 50 µM |  | 16 µM | 34 µM | 35 µM |  | 
COc1ccc(C[n+]2cccc(CCCCCCCCCCCCCI)c2)cc1 | 41 µM | 0.22 µM | 0.4 µM | 1 µM | Active | 0.19 µM | 0.48 µM | 0.2 µM | Active | 
CCCC[n+]1cccc(CCCCCCCCCCCCCO)c1 | 48 µM | 0.51 µM | 1.7 µM | 0.33 µM | Active | 0.16 µM | 0.26 µM | 0.2 µM | Active | Activity [6]: inactive; Activity [7]: inactive; Activity [8]: Active; selectivity ratio [9]: 299; Activity [10]: inactive; selectivity ratio [11]: 299; selectivity ratio [12]: 145; selectivity ratio [13]: 145; Activity [14]: inactive; Activity [15]: inactive
N=C(N)c1ccc(OCCCCCOc2ccc(C(=N)N)cc2)cc1 [PENTAMIDINE] |  |  | 8.8 µM | 4.3 µM |  | 0.0014 µM | 0.0032 µM | 0.066 µM |  | 
c1cc2c[n+](c1)CCCCCCCCCCCCCc1ccc[n+](c1)CCCCCCCCCCCCCc1ccc[n+](c1)CCCCCCCCCCCCC2 [VISCOSAMINE] | 26 µM | 0.053 µM | 0.81 µM | 0.72 µM | Active | 0.41 µM | 0.49 µM | 0.28 µM |  | selectivity ratio [16]: 493; Activity [17]: Active
N=C(N)c1ccc(/N=N/Nc2ccc(C(=N)N)cc2)cc1 [DIMINAZEN ACETURATE] |  |  | 24 µM |  |  | 0.26 µM | 7.9 µM |  |  | 
OCCCCCCCCCCCCCc1ccc[n+](CCCCCCCCCCCCCc2ccc[n+](CCCCCCCCCCCCCc3cccnc3)c2)c1 | 16 µM | 0.068 µM | 0.19 µM | 0.85 µM | Active | 0.22 µM | 0.27 µM | 0.25 µM |  | selectivity ratio [16]: 237; Activity [17]: Active
OCCCCCCCCCCCCCc1ccc[n+](CCCCCCCCCCCCCc2cccnc2)c1 | 25 µM | 0.14 µM | 0.34 µM | 1.6 µM | Active | 0.4 µM | 0.62 µM | 0.3 µM |  | Activity [18]: Active
c1cc2c[n+](c1)CCCCCCCCCCCCCc1ccc[n+](c1)CCCCCCCCCCCCCc1ccc[n+](c1)CCCCCCCCCCCCCc1ccc[n+](c1)CCCCCCCCCCCCC2 | 14 µM | 0.19 µM | 1.1 µM | 0.64 µM | Active | 0.56 µM | 0.66 µM | 0.42 µM |  | Activity [17]: Active
NCCS[As](SCCN)c1ccc(Nc2nc(N)nc(N)n2)cc1 |  |  |  |  |  | 0.0039 µM | 0.0078 µM | 0.21 µM |  | 
COc1ccc(C[n+]2cccc(CCCCCCCCCCCCCO)c2)cc1 | 21 µM | 0.24 µM | 0.65 µM | 0.32 µM | Active | 0.049 µM | 0.084 µM | 0.062 µM | Active | Activity [6]: inactive; Activity [7]: inactive; Activity [8]: Active; selectivity ratio [9]: 437; Activity [19]: Active; Activity [10]: inactive; selectivity ratio [11]: 437; Activity [20]: inactive; Activity [14]: inactive; Activity [15]: inactive
OCCCCCCCCCCCCCc1ccc[n+](CCCCCCCCCCCCCc2ccc[n+](CCCCCCCCCCCCCc3ccc[n+](CCCCCCCCCCCCCc4cccnc4)c3)c2)c1 | 11 µM | 0.16 µM | 0.23 µM | 1.1 µM | Active | 0.31 µM | 0.41 µM | 0.33 µM |  | Activity [17]: Active
C[n+]1cccc(CCCCCCCCCCCCCI)c1 | 47 µM | 0.26 µM | 0.28 µM | 0.31 µM | Active | 0.086 µM | 0.18 µM | 0.11 µM | Active | Activity [6]: inactive; Activity [7]: inactive; Activity [8]: Active; selectivity ratio [9]: 540; Activity [10]: inactive; selectivity ratio [11]: 540; selectivity ratio [12]: 149; selectivity ratio [13]: 149; Activity [14]: inactive; Activity [15]: inactive
CCCC[n+]1cccc(CCCCCCCCCCCCCI)c1 | 26 µM | 0.31 µM | 0.29 µM | 0.36 µM | Active | 0.014 µM | 0.063 µM | 0.034 µM | Active | Activity [21]: inactive; Activity [22]: Active; Activity [8]: Active; selectivity ratio [9]: > 1000; Activity [23]: Active; Activity [24]: Active; Activity [25]: Active; Activity [26]: inactive; Activity [10]: inactive; selectivity ratio [11]: > 1000; Activity [20]: inactive
